Experimental findings from ChEMBL document CHEMBL3861997 (Bioorg Med Chem, 2016) are described below.

The target in one test is Coagulation factor X (Homo sapiens, UniProt P00742). Briefly: Inhibition of human coagulation factor 10a assessed as reduction in p-nitroaniline cleavage from pefachrome substrate preincubated for 10 mins followed by substrate addition measured after 20 mins.
A short description of test [1]: Anticoagulant activity in rabbit plasma assessed as increase in prothrombin time. The format is functional, Oryctolagus cuniculus. The essentials:
(§1)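 Concentration doubling clotting time (EC2x), human or rabbit plasma. Plasma from centrifugation at 2000 g, 10 min. Inhibitor stock in DMSO, serially diluted; clotting time measured in control plasma and plasma with five to seven inhibitor concentrations. PT run on temperature-controlled automated coagulation analyser with Thromborel-S reagent. Duplicate determinations at each concentration.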

Test [2] can be described thus: Anticoagulant activity in healthy human plasma assessed as increase in activated partial thromboplastin time. Type of test: functional.
A short description of test [3]: Anticoagulant activity in healthy human plasma assessed as increase in prothrombin time. Type of test: functional. The essentials:
as §1

Test [4] in a line: Anticoagulant activity in rabbit plasma assessed as increase in activated partial thromboplastin time. The format is functional, Oryctolagus cuniculus.
The species entered for a further test is Rattus norvegicus. As to the kind of experiment: Antithrombotic activity in rat venous thrombus model assessed as inhibition of thrombus formation relative to control. The format is functional. In short, it runs like this:
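Rat venous stasis model: after 2 h the abdomen was reopened and the vena cava dissected longitudinally. Thrombus removed, held at 37 °C for 24 h, then dry weight measured.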

Coagulation factor X, sequence (P00742 41-179 limits assumed): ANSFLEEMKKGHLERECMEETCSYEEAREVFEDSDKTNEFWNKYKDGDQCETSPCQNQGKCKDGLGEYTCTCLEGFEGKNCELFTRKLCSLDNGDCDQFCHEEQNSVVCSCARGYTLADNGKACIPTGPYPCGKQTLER
Coagulation factor X, sequence (P00742 235-488 limits assumed): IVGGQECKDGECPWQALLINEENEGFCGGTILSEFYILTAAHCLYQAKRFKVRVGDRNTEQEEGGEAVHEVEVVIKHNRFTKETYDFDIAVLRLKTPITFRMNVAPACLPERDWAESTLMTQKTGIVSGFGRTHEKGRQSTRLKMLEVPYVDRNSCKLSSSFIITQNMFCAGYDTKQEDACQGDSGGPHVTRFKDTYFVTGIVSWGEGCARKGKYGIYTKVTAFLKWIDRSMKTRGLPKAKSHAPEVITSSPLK

Take `COc1ccc(-n2nc(-c3nc[nH]n3)c3c2C(=O)N(c2ccc(N4CCCCC4=O)cc2)CC3)cc1`: the IC50 on Coagulation factor X turned out to be 150 nM. Further, the 2PT in test [1] came to 0.7 µM; in test [3] it was 0.5 µM. The 2aPTT in test [2] stood at 0.8 µM; in test [4] it was 1.2 µM. Further, the “inhibition (INH)” value in the test filed under Rattus norvegicus was found to be 99%.
Turning to `COc1ccc(-n2nc(-c3n[nH]c(=O)n3-c3ccccc3C(F)(F)F)c3c2C(=O)N(c2ccc(N4CCCCC4=O)cc2)CC3)cc1`, the 2PT in test [1] was 17.9 µM; in test [3], 16.8 µM. Further, the values for the 2aPTT in test [2] and in test [4] were 30.1 µM and 32.1 µM, respectively.
Turning to `COc1ccc(-n2nc(-c3nncn3CCN(C)C)c3c2C(=O)N(c2ccc(N4CCCCC4=O)cc2)CC3)cc1`, the 2PT amounted to 4.4 µM in test [1] and 3.9 µM in test [3]. Besides, the figures for the 2aPTT in test [2] and in test [4] were 7 µM and 8 µM, respectively.
As for `CCN(CC)CCCn1cnnc1-c1nn(-c2ccc(OC)cc2)c2c1CCN(c1ccc(N3CCCCC3=O)cc1)C2=O`, the values for the 2PT in test [1] and in test [3] were 6.1 µM and 5 µM, respectively. Moreover, the 2aPTT worked out at 10 µM in test [2] and 11.1 µM in test [4].
Take `COc1ccc(-n2nc(-n3cccc3CN(C)C)c3c2C(=O)N(c2ccc(N4CCCCC4=O)cc2)CC3)cc1`: the results for the 2PT in test [1] and in test [3] were 1.9 µM and 1.5 µM, respectively. In addition, the results for the 2aPTT in test [2] and in test [4] were 3.5 µM and 3.2 µM, respectively.
Turning to `COc1ccc(-n2nc(-c3n[nH]c(=O)n3-c3ccc(OC)cc3)c3c2C(=O)N(c2ccc(N4CCCCC4=O)cc2)CC3)cc1`, the 2PT came out at 9.2 µM in test [1] and 14.8 µM in test [3]. Moreover, the 2aPTT in test [2] is 21.3 µM; in test [4] it was 19.2 µM.
Consider `O=C1CCCCN1c1ccc(N2CCc3c(-c4nc[nH]n4)nn(-c4ccc(OC(F)F)cc4)c3C2=O)cc1`, for which the 2PT in test [1] stood at 4 µM; in test [3], 3.6 µM. The 2aPTT in test [2] stood at 6.6 µM; in test [4], 7.8 µM.
On to `O=C1CCCCN1c1ccc(N2CCc3c(-c4nc[nH]n4)nn(-c4ccc(Cl)cc4)c3C2=O)cc1`, for which the figures for the 2PT in test [1] and in test [3] were 4.2 µM and 4.3 µM, respectively. The 2aPTT was found to be 8.4 µM in test [2] and 9.9 µM in test [4].
Regarding `CCN(CC)Cc1cccn1-c1nn(-c2ccc(OC)cc2)c2c1CCN(c1ccc(N3CCCCC3=O)cc1)C2=O`, the 2PT in test [1] is 2.1 µM; in test [3] it was 1.6 µM. Also, the 2aPTT in test [2] turned out to be 3.7 µM; in test [4] it was 3.9 µM.
On to `COc1ccc(-n2nc(-n3cccc3CN3CCOCC3)c3c2C(=O)N(c2ccc(N4CCCCC4=O)cc2)CC3)cc1`, for which the 50% inhibitory concentration (IC50) at Coagulation factor X worked out at 2400 nM. In addition, the 2PT in test [1] stood at 1.7 µM; in test [3], 1.1 µM. Further, the figures for the 2aPTT in test [2] and in test [4] were 2.4 µM and 3.9 µM, respectively. Moreover, the “inhibition (INH)” value in the test filed under Rattus norvegicus is given as 57%.
With `COc1ccc(-n2nc(-c3ncnn3C)c3c2CCN(c2ccc(N4CCCCC4=O)cc2)C3=O)cc1`, the 2PT in test [1] is 4.1 µM; in test [3], 3.3 µM. Also, the values for the 2aPTT in test [2] and in test [4] were 10 µM and 15.1 µM, respectively.
In the same order, the values of `COc1ccc(-n2nc(-c3n[nH]c(C4CC4)n3)c3c2C(=O)N(c2ccc(N4CCCCC4=O)cc2)CC3)cc1` are 4.9 µM, 3.5 µM, 5.1 µM and 6 µM.
Consider `COc1ccc(-n2nc(-c3n[nH]c(C)n3)c3c2C(=O)N(c2ccc(N4CCCCC4=O)cc2)CC3)cc1`, for which the figures for the 2PT in test [1] and in test [3] were 1.9 µM and 1.6 µM, respectively. Further, the figures for the 2aPTT in test [2] and in test [4] were 3.7 µM and 3.2 µM, respectively.
For the molecule `COc1ccc(-n2nc(-c3nncn3CCCN3CCOCC3)c3c2C(=O)N(c2ccc(N4CCCCC4=O)cc2)CC3)cc1`, the 2PT in test [1] was found to be 7.5 µM; in test [3] it was 5.5 µM. The 2aPTT in test [2] stood at 10.5 µM; in test [4] it was 15 µM.
For `O=C1CCCCN1c1ccc(N2CCc3c(-c4nc[nH]n4)nn(-c4ccc(F)cc4)c3C2=O)cc1` the same measures were 2.8 µM, 1.8 µM, 4.5 µM and 5.1 µM.
In the case of `COc1ccc(-n2nc(-c3n[nH]c(=O)n3-c3ccccc3)c3c2C(=O)N(c2ccc(N4CCCCC4=O)cc2)CC3)cc1`, the 2PT in test [1] stood at 13.3 µM; in test [3], 12.9 µM. Besides, the 2aPTT is 20.3 µM in test [2] and 22.1 µM in test [4].
Regarding `O=C1CCCCN1c1ccc(N2CCc3c(-c4nc[nH]n4)nn(-c4ccc(Br)cc4)c3C2=O)cc1`, the results for the 2PT in test [1] and in test [3] were 7.9 µM and 6.4 µM, respectively. For the same molecule, the figures for the 2aPTT in test [2] and in test [4] were 11.3 µM and 10.2 µM, respectively.
In the same order, the values of `O=C1CCCCN1c1ccc(N2CCc3c(-c4nc[nH]n4)nn(-c4ccc(OC(F)(F)F)cc4)c3C2=O)cc1` are 6.4 µM, 5.5 µM, 10.5 µM and 12 µM.
On to `COc1ccc(-n2nc(C(N)=O)c3c2C(=O)N(c2ccc(C4=NCCN4)cc2)CC3)cc1`, for which the 50% inhibitory concentration (IC50) at Coagulation factor X worked out at 1990 nM. In addition, the 2PT in test [1] was 0.7 µM; in test [3], 0.9 µM. For the same molecule, the 2aPTT in test [2] was 0.9 µM; in test [4] it was 1 µM. In the test listed under Rattus norvegicus, the “inhibition (INH)” value is reported as 66%.
On to `COc1ccc(-n2nc(-c3n[nH]c(C4CCCO4)n3)c3c2C(=O)N(c2ccc(N4CCCCC4=O)cc2)CC3)cc1` (configuration not stated), for which the 2PT in test [1] turned out to be 5 µM; in test [3], 3.9 µM. The values for the 2aPTT in test [2] and in test [4] were 6.3 µM and 7.9 µM, respectively.
In the case of `COc1ccc(-n2nc(-c3ncn(C)n3)c3c2CCN(c2ccc(N4CCCCC4=O)cc2)C3=O)cc1`, the IC50 at Coagulation factor X amounted to 2400 nM. In addition, the 2PT in test [1] was 0.9 µM; in test [3], 0.8 µM. Moreover, the 2aPTT in test [2] came out at 1.9 µM; in test [4] it was 3 µM. Also, the “inhibition (INH)” value in the test listed under Rattus norvegicus is listed as 65%.
Turning to `COc1ccc(-n2nc(-c3nncn3CCCN(C)C)c3c2C(=O)N(c2ccc(N4CCCCC4=O)cc2)CC3)cc1`, the 2PT in test [1] is 5.7 µM; in test [3] it was 4.5 µM. Further, the 2aPTT amounted to 9 µM in test [2] and 10.1 µM in test [4].
In the case of `COCc1nc(-c2nn(-c3ccc(OC)cc3)c3c2CCN(c2ccc(N4CCCCC4=O)cc2)C3=O)n[nH]1`, the values for the 2PT in test [1] and in test [3] were 3 µM and 2.4 µM, respectively. Besides, the results for the 2aPTT in test [2] and in test [4] were 4.1 µM and 6 µM, respectively.
Take `COc1ccc(-n2nc(-c3n[nH]c(C(C)(C)C)n3)c3c2C(=O)N(c2ccc(N4CCCCC4=O)cc2)CC3)cc1`: the IC50 at Coagulation factor X worked out at 850 nM. The 2PT was found to be 1.4 µM in test [1] and 1 µM in test [3]. The 2aPTT in test [2] was determined as 2.3 µM; in test [4], 4.1 µM. Also, the “inhibition (INH)” value in the test filed under Rattus norvegicus is recorded as 70%.
For `COc1ccc(-n2nc(C(N)=O)c3c2C(=O)N(c2ccc(C4=NCCCN4)cc2)CC3)cc1`, the IC50 on Coagulation factor X was found to be 350 nM. Further, the results for the 2PT in test [1] and in test [3] were 1.1 µM and 0.9 µM, respectively. Also, the 2aPTT in test [2] is 1.1 µM; in test [4] it was 2 µM. Moreover, the “inhibition (INH)” value in the test filed under Rattus norvegicus is listed as 82%.
Regarding `COc1ccc(-n2nc(C(N)=O)c3c2C(=O)N(c2ccc(N4CCCCC4=O)cc2)CC3)cc1` [APIXABAN], the 2PT came out at 0.6 µM in test [1] and 0.8 µM in test [3]. Also, the 2aPTT in test [2] was 0.9 µM; in test [4] it was 1.4 µM. Further, in the test filed under Rattus norvegicus, the “inhibition (INH)” value was determined as 96%.

The term IC50 denotes the midpoint of a concentration-inhibition curve.
